According to paper PMC7723234 (Journal of medicinal chemistry, 2019):
“Also recorded” adds a separate entry of the source.

Legend:
[1] = target: Human TOP2A (Homo sapiens, UniProt P11388); assay: TOP2A decatenation assay; assay type: biochemical; settings: screen at 30 μM / SAR discussion
In short: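 For screening, TOP2A (3U/reaction) was preincubated 20 min at 37 °C with 30 μM test compound in 1.2% DMSO. Then 2 mM ATP and 35 ng kDNA were added for 1 h at 37 °C. Products ran on 0.8% agarose in TBE with 0.2 μg/mL ethidium bromide (1 h, 100 V), and decatenated bands were compared with vehicle. Dose-responses used 2-fold dilutions (58.6 nM–30 μM) and 4U enzyme.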

[2] = Microsome stability studies; assay type: in vitro ADME; settings: mouse microsomes; for microsomal stability (in words): Phase I, 0 to 60 min
In short: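 Female CD-1 mouse liver microsomes (0.5 mg/mL) with 1.5 mM NADPH in 0.1 M phosphate buffer, pH 7.4, were pre-warmed 5 min at 37 °C. Reactions were started with 1 μg/mL test compound and run at 37 °C. Aliquots taken over 0–60 min were quenched with equal-volume acetonitrile and centrifuged (20,000g, 10 min) for LCMS. Compound-stability controls under reaction conditions were included.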

[3] = test system: TOP2A mediated TCF-transcription; settings: cited from earlier work
[4] = target: hTopoIIα (Homo sapiens, UniProt P11388); assay: TOP2A ATPase assay; assay type: biochemical; settings: ATP hydrolysis, Vmax unchanged, KM shifts
hTopoIIα, sequence (P11388 whole entry): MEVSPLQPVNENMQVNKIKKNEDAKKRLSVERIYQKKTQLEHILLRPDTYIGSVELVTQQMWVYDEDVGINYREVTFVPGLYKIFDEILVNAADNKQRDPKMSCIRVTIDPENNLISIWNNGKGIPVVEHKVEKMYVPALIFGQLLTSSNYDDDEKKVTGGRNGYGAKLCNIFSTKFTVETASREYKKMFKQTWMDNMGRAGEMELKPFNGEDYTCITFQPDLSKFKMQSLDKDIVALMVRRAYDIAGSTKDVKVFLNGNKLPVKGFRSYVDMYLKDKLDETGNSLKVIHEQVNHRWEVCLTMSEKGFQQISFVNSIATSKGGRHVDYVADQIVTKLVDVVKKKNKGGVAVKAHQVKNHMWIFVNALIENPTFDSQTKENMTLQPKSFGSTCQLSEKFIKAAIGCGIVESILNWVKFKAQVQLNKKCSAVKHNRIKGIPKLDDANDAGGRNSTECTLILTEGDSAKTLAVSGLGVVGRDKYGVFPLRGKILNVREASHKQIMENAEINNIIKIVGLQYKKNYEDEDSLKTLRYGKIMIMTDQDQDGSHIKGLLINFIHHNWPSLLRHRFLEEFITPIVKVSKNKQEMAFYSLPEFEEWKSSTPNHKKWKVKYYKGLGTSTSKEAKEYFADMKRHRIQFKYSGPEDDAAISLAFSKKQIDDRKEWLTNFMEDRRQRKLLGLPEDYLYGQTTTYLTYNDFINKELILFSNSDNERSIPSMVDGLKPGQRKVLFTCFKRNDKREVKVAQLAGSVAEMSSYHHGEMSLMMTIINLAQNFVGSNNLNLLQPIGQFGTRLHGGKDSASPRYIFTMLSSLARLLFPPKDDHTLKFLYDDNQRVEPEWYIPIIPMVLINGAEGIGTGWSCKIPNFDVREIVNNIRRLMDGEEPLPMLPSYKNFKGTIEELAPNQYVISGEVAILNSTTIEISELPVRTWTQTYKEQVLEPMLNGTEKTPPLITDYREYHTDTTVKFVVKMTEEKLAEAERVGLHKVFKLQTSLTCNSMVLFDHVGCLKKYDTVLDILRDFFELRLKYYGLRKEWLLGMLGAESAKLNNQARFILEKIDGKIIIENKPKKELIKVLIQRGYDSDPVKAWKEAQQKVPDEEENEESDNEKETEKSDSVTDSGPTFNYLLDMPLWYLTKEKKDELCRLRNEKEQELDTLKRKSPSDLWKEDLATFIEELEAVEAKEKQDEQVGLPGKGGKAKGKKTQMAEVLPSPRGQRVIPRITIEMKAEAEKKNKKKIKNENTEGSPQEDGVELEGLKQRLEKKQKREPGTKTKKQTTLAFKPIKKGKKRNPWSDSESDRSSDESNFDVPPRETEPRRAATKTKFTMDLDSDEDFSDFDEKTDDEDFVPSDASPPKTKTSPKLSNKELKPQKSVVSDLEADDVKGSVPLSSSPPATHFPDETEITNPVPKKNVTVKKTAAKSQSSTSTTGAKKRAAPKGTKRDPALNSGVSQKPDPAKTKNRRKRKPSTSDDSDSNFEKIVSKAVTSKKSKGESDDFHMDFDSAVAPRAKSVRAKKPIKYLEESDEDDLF

[5] = test system: SW620; assay: γ-H2AX DNA damage assay; assay type: cell-based; settings: concentration range 0–40 μM
[6] = test system: TOP2A-dependent TCF-transcription in SW620-TOP tumor organoids; assay: 3D tumor organoid TOPflash reporter assay; assay type: cell-based
In short: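 SW620 cells stably carrying pCDH-TOPflash-luc-EF1-puro were seeded at 5,000 cells/well in ultra-low-attachment U-bottom wells, centrifuged, given 2% Matrigel (final) and grown 72 h in phenol red-free RPMI-1640 with 5% FBS. Organoids were treated 72 h. One-Glo luciferase and CellTiter-Glo 3D were added 1:1 and luminescence read. TCF signal was normalised to viability, then to DMSO controls.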

[7] = test system: caspase 3 and 7 activity in SW620 tumor organoids; assay: Tumor organoid caspase 3/7 activity; assay type: cell-based; settings: higher doses, vs DMSO
In short: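 SW620 cells were seeded at 2,000/well in round-bottom ultra-low-attachment 384-well plates in RPMI-1640 with 5% FBS and 2% Matrigel, grown 72 h, then treated with a range of doses for 72 h. Caspase-Glo 3/7 was added 1:1, plates shaken 30 min, and luminescence read. Staurosporine served as positive control and 0.4% DMSO as negative control.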

[8] = test system: SW620 cells; assay: Tumor organoid CSC stemness assay; assay type: cell-based; settings: SW620 cells pretreated 24 h, colonies over seven days, vs DMSO
[9] = test system: SW620 tumor organoids; assay: SW620 tumor organoid growth in volume; assay type: cell-based; settings: 72 h, vs DMSO
[10] = In vivo PK studies; settings: female CD-1 mice, single IP 50 mg/kg, plasma
In short: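 Female CD-1 mice got one IP dose of 50 mg/kg in 100% DMSO. Blood was sampled from 0.25–24 h, three mice per time point (21 per compound), into sodium heparin. Plasma was spun out (1800xg, 10 min, 4 °C), frozen at −80 °C, mixed 1:1 with ACN acidified with formic or trifluoroacetic acid (0.1%, varying by compound), centrifuged and analysed by LC-MS/MS.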

[11] = cited from earlier work
[12] = cited from earlier work; remark: listed apart in the source
[13] = Compound aqueous solubility in PBS; assay type: physicochemical; settings: ratio to prototype 7
In short: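 Test compound (1 mg) was dissolved in 200 μL 10% DMSO in PBS, pH 7.4, and equilibrated as for the 1-propanol solutions (18 h, 25 °C), then centrifuged. The UV absorption spectrum was compared with a fully saturated 1-propanol solution, and solubility was calculated by linear regression.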

Human TOP2A, sequence (P11388 whole entry): as above

CC(=O)Nc1ccc2c(-c3ccsc3)ccnc2c1O [Compound 58, 7-Acetamido-4-(thiophen-3-yl)-8-hydroxyquinoline]
inhibition of TOP2A decatenation (in words) [1]: improves activity compared to the 3-furanyl analog 56
microsomal stability (in words) [2]: metabolized faster within the first 30 minutes; also recorded: biphasic kinetics

COc1cc([C@@H]2c3cc4c(cc3[C@@H](O[C@@H]3O[C@@H]5CO[C@@H](C)O[C@H]5[C@H](O)[C@H]3O)[C@H]3COC(=O)[C@H]23)OCO4)cc(OC)c1O [etoposide]
effect on TOP2A mediated TCF-transcription [3]: do not inhibit

CC(=O)Nc1ccc2c(-c3cc(Cl)ccc3O)ccnc2c1O [Compound 38, 7-Acetamido-4-(5-chloro-2-hydroxyphenyl)-8-hydroxyquinoline]
inhibition of TOP2A decatenation (in words) [1]: did not inhibit

CC(=O)Nc1ccc2c(-c3ccc(C(F)(F)F)cc3)ccnc2c1O [Compound 32, 7-Acetamido-4-((4-trifluoromethyl)phenyl)-8-hydroxyquinoline]
inhibition of TOP2A decatenation (in words) [1]: excellent inhibitory activity

CC(=O)Nc1ccc2c(-c3ccc(F)cc3)ccnc2c1O [Compound 30, 7-Acetamido-4-(4-fluorophenyl)-8-hydroxyquinoline]
inhibition of TOP2A decatenation (in words) [1]: activity is lost

CC(=O)Nc1cccc(-c2ccnc3c(O)c(NC(C)=O)ccc23)c1 [Compound 36, 7-Acetamido-4-(3-acetamidophenyl)-8-hydroxyquinoline]
inhibition of TOP2A decatenation (in words) [1]: significant loss of activity

CC(=O)Nc1ccc2c(-c3cccc(C(F)(F)F)c3)ccnc2c1O [Compound 31, 7-Acetamido-4-((3-trifluoromethyl)phenyl)-8-hydroxyquinoline]
inhibition of TOP2A decatenation (in words) [1]: excellent inhibitory activity
microsomal stability (in words) [2]: not readily transformed by Phase I metabolic enzymes

CC(=O)Nc1ccc2c(-c3cc(F)ccc3O)ccnc2c1O [Compound 7, 7-Acetamido-4-(5-fluoro-2-hydroxyphenyl)-8-hydroxyquinoline]
inhibition of TOP2A decatenation (in words) [1]: complete inhibition
mode of TOP2A inhibition [4]: competitive mode of inhibition
DNA double stranded breaks (H2AX S139 phosphorylation immunofluorescence) [5]: do not cause DNA DSBs
inhibition of TOP-activity (TOPflash) in words [6]: significantly inhibit
induction of apoptosis (caspase 3 and 7 cleavage) in words [7]: induce apoptosis
colony formation (clonogenic assay) [8]: inhibit colony formation
tumor organoid growth in volume [9]: significantly inhibited tumor organoid growth
microsomal stability (in words) [2]: metabolized faster within the first 30 minutes
CL [10]: 64.5 mL/min/kg

CC(=O)Nc1ccccc1-c1ccnc2c(O)c(NC(C)=O)ccc12 [Compound 34, 7-Acetamido-4-(2-acetamidophenyl)-8-hydroxyquinoline]
inhibition of TOP2A decatenation (in words) [1]: significant loss of activity

Cn1ccc2c(c1=O)C(=O)c1nccc3c1c-2nc1ccccc13 [neo, neoamphimedine]
mode of TOP2A inhibition [4]: competitive mode of inhibition
DNA double stranded breaks (H2AX S139 phosphorylation immunofluorescence) [5]: do not cause DNA DSBs
effect on TOP2A mediated TCF-transcription [3]: prevents TCF-transcription
solubility in water [11]: insoluble
metabolic stability [12]: metabolically unstable

CC(=O)Nc1ccc(-c2ccnc3c(O)c(NC(C)=O)ccc23)cc1 [Compound 35, 7-Acetamido-4-(4-acetamidophenyl)-8-hydroxyquinoline]
inhibition of TOP2A decatenation (in words) [1]: restored inhibitory activity
microsomal stability (in words) [2]: not readily transformed by Phase I metabolic enzymes

O=C1NC(=S)NC(=O)C1C(=O)Nc1ccccc1 [merbarone]
effect on TOP2A mediated TCF-transcription [3]: do not inhibit

CC(=O)Nc1ccc2c(-c3cc4ccccc4o3)ccnc2c1O [Compound 53, 7-Acetamido-4-(2-benzofuranyl)-8-hydroxyquinoline]
inhibition of TOP2A decatenation (in words) [1]: complete inhibitory activity
microsomal stability (in words) [2]: not readily transformed by Phase I metabolic enzymes
CL [10]: 283.2 mL/min/kg

CC(=O)Nc1ccc2c(-c3ccco3)ccnc2c1O [Compound 55, 7-Acetamido-4-(2-furanyl)-8-hydroxyquinoline]
inhibition of TOP2A decatenation (in words) [1]: significant loss of activity

O=C(CCN1CCOCC1)Nc1ccc2c(-c3cc4ccccc4o3)ccnc2c1O [Compound 61, 4-(2-benzofuranyl)-8-hydroxy-7-(3-(morpholin-4-yl)propanamido)quinoline]
half-life at 1 μg/mL ([2]; female, CD-1, mouse, pH 7.4): 15 min
microsomal stability (in words) [2]: not readily transformed by Phase I metabolic enzymes
CL [10]: 61.8 mL/min/kg

CC(=O)Nc1ccc2c(-c3cc4ccccc4s3)ccnc2c1O [Compound 54, 7-Acetamido-4-(benzo[b]thiophen-2-yl)-8-hydroxyquinoline]
inhibition of TOP2A decatenation (in words) [1]: inhibition was lost

CC(=O)Nc1ccc2c(-c3cc(C(F)(F)F)ccc3O)ccnc2c1O [Compound 37, 7-Acetamido-4-(2-hydroxy-5-trifluoromethylphenyl)-8-hydroxyquinoline]
inhibition of TOP2A decatenation (in words) [1]: excellent inhibitory activity

CC(=O)Nc1ccc2c(-c3ccccc3)ccnc2c1O [Compound 28, 7-Acetamido-4-(phenyl)-8-hydroxyquinoline]
microsomal stability (in words) [2]: biphasic kinetics

O=C(CCN1CCOCC1)Nc1ccc2c(-c3cc(F)ccc3O)ccnc2c1O [Compound 42, 4-(5-fluoro-2-hydroxyphenyl)-8-hydroxy-7-(3-(morpholin-4-yl)propanamido)quinoline]
induction of apoptosis (caspase 3 and 7 cleavage) in words [7]: induce apoptosis
tumor organoid growth in volume [9]: significantly inhibited tumor organoid growth
microsomal stability (in words) [2]: least stable
solubility in PBS compared to prototype 7 [13]: 3.4 times
CL [10]: 62.2 mL/min/kg

O=C(CN1CCOCC1)Nc1ccc2c(-c3cc4ccccc4o3)ccnc2c1O [Compound 60, 4-(2-benzofuranyl)-8-hydroxy-7-(2-(morpholin-4-yl)acetamido)quinoline]
induction of apoptosis (caspase 3 and 7 cleavage) in words [7]: induce apoptosis
tumor organoid growth in volume [9]: significantly inhibited tumor organoid growth
microsomal stability (in words) [2]: not readily transformed by Phase I metabolic enzymes
CL [10]: 137 mL/min/kg
